Compounds with a hit are over-represented: about 4.5% of the library has one in this group of screens.
OX1R antag-1: blocks the human orexin 1 receptor | OX1R-expressing cells, FRET antagonist read-out | O43613 | AID 485270 | inhibition, % at 6.6 µM | hit rate 1.8% among 330,000; in the data active = inhibition mostly above about 38%, no sharp cut-off; inactive = mostly below about 40%;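 also: 0% = agonist challenge alone and 100% = reference antagonist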
Target sequence (O43613 whole entry, looked up): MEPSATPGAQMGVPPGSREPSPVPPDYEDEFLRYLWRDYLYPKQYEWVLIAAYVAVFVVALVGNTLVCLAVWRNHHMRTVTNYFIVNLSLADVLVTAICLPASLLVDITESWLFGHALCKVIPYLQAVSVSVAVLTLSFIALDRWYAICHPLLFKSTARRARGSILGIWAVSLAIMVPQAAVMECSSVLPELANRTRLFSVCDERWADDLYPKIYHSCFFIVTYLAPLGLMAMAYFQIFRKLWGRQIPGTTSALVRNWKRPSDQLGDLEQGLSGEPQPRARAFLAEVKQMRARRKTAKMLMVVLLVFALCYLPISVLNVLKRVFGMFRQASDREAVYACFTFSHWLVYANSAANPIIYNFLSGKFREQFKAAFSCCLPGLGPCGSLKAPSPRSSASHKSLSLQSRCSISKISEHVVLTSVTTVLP
GPR7 antagonist: antagonists of human GPR7 (neuropeptides B/W receptor 1) | P48145 | GPR7-expressing cells, fluorescence antagonist assay | inhibition, % at 4.4 µM | hit rate 1.1% among 290,000 | AID 1861; in the data active = inhibition above about 16%, passing the limit was not always enough;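 also: cells stimulated with the agonist NPW; 0% = agonist with vehicle and 100% = vehicle without agonist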
TAAR1 antagonist: antagonists of human TAAR1 | Q96RJ0 | CHO RD-HGA16 TAAR1, Fluo-8 calcium fluorescence, antagonist | inhibition, % at 3 µM | hit rate 1.5% among 360,000 | AID 624466;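 active = inhibition above a per-plate cutoff, the mean inhibition of test compounds on that plate plus 3 SD, cut at about 49% in these data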;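 also: 0% = DMSO plus EC80 beta-PEA response and 100% = DMSO alone without agonist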
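Assay system: CHO-derived RD-HGA16 cells stably expressing human TAAR1 plus Gα16. Timing: 140 s kinetic read after compound, 140 s after agonist. Technique: kinetic Fluo-8 calcium fluorescence measurement. Measure: % inhibition of agonist calcium response.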
TAAR1 ag: agonists of human TAAR1. Q96RJ0. CHO RD-HGA16 TAAR1, Fluo-8 calcium fluorescence; vehicle wells 0%, saturating PEA agonist 100%. hit rate 0.99% among 360,000. AID 624467. activation, % at 3 µM;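 active = activation above the mean activation of all test compounds in the run plus 3 SD, cut at about 38% in these data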
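System: CHO-derived RD-HGA16 cells with stable Gα16 and human TAAR1. Times: 17-24 h plating, Fluo-8 75 min 37 °C, 30 min RT. Measured by: calcium-sensitive Fluo-8 signal, excitation 470-495, emission 515-575 nm. Read-out basis: % activation relative to PEA EC100 response. Control set: DMSO and PEA EC100. Repeats: no replicates (n 1).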
CHO parental Ca: counter-screen: ATP calcium response change in parental CHO cells; inhibition, % at 5.6 µM; hit rate 0.63% among 330,000; AID 463079; parental CHO-K1, ATP-induced calcium, Fluo-8 fluorescence;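 active = inhibition above that plate's mean sample inhibition plus 3 SD, cut at about 26% in these data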;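 also: 0% = ATP-challenged DMSO wells and 100% = DMSO wells without ATP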
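Test system: untransfected parental CHO cell line. Compound: one dose, 5.6 µM nominal. Detection: intracellular calcium via Fluo-8 no-wash fluorescent dye. Measure: % inhibition. Benchmarks: ATP-challenged DMSO wells low, unchallenged DMSO wells high.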
OX1R antag-2: blocks the human orexin 1 receptor; O43613; CHO/OX1R cells, Fluo-8 calcium fluorescence, orexin A; inhibition, % at 5 µM; hit rate 0.43% among 330,000;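 active = inhibition above its plate's threshold, mean inhibition of all tested compounds on the plate plus 3 SD, cut at about 37% in these data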;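 also: 0% = orexin A challenge wells and 100% = SB-334867-A antagonist wells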
The depositor's hits bear a star; · = no result given; + = active, no number.

SMILES	OX1R antag-1	GPR7 antagonist	TAAR1 antagonist	TAAR1 ag	CHO parental Ca	OX1R antag-2
COc1ccc(CC(=O)NC2CCSc3ccccc32)c(OC)c1 (centres undefined)	29.6	8.9	2.4	2.9	-8.4	-16.6
O=C(CSc1nnc(C2CC2)n1-c1ccccc1)N1CCCC1	15.2	·	-9.5	2.9	-10.0	1.1
Cc1ccccc1C(=O)N1CCC2CC1c1cc(-c3ccc(F)cc3)ccc12 (centres undefined)	·	·	59.5*	-0.2	·	·
O=C(/C=C/c1ccc([N+](=O)[O-])s1)N1CCCCC1	74.0*	-17.5	-1.5	1.4	-24.6	-30.6
FC(F)(F)c1cccc(NC(=S)NCc2ccc(Cl)cc2)c1	19.1	28.4*	6.5	23.4	9.9	8.0
c1ccc(CN2CCC(Nc3nc(-c4cccs4)nc4ccccc34)CC2)cc1	6.6	20.5*	-21.7	10.4	-15.9	-2.6
O=C(Cc1ccc(F)cc1)Nc1nnc(-c2ccc(F)cc2)o1	-3.9	19.1	0.5	-0.9	-5.5	-8.5
OC(CNC1CCCCC1)CON=C1CCSc2c(Cl)cccc21 (centres undefined)	·	·	18.3	39.5*	·	·
CCCCc1c(-c2cccc(OC)c2)ncn1CCc1ccccc1OC	·	·	56.4*	21.9	·	·
O=C(COC(=O)c1ccc(Cl)c([N+](=O)[O-])c1)NC1CCCC1	16.9	-5.0	3.6	0.7	-7.9	-10.2
O=C(NCc1ccccn1)Nc1cccc(Cl)c1	23.2	10.8	21.4	4.3	-1.4	-9.4
Cc1ccc(C)c(NC(=O)COC(=O)CCC(=O)c2cccs2)c1	12.2	-4.7	-7.0	0.0	-0.9	3.1
N#CC1(NC(=O)CN2C(=O)c3ccc([N+](=O)[O-])cc3C2=O)CCCCC1	52.7*	·	-2.2	3.3	-7.8	-13.3
COc1ccc(CCN2CC(C(=O)OCC(=O)c3c(N)n(CC(C)C)c(=O)n(C)c3=O)CC2=O)cc1OC (centres undefined)	·	·	9.4	2.9	·	·
Cc1ccc(/C=N/N(C)S(=O)(=O)c2ccc(C)cc2)cc1	9.6	-16.3	-8.5	9.8	51.1*	-17.0
Cc1cc(-c2ccc(N=Nc3c(S(=O)(=O)O)cc4cc(S(=O)(=O)O)cc(N)c4c3O)c(C)c2)ccc1N=Nc1c(S(=O)(=O)O)cc2cc(S(=O)(=O)O)cc(N)c2c1O	+	·	·	·	-3.4	5.3
COC(=O)[C@]12C[C@H](CC(=O)N3CCN(C(=O)c4ccco4)CC3)C(=O)N(CCC3=CCCCC3)C1=C[C@H](C(C)(C)C)O[C@@H]2C	·	·	-18.6	-2.3	·	·
O=C1Oc2ccccc2C(=O)/C1=C/N1CCN(c2ccccc2F)CC1	25.6	13.1	-20.8	39.4*	3.0	-13.3
COc1ccnc(Oc2ccccc2)c1C(=O)N/C=N/OCc1ccc(F)cc1Cl	32.8	-2.1	60.6*	24.1	-7.4	-10.9
CCOCCCNC(=O)c1ccc(NC(=O)C2CCCO2)cc1 (centres undefined)	-7.2	2.0	-7.1	3.2	8.5	-0.9
O=[N+]([O-])c1ccc(-c2csc(N3CCc4ccccc4C3)n2)cc1	2.6	-8.8	-1.9	39.5*	-6.5	-18.6
COc1ccc(C)cc1NC(=O)CSc1nc2scc(C)c2c(=O)[nH]1	71.1*	-11.1	-45.6	1.2	1.9	-6.5
COc1ccc(NC(=O)COC(=O)Cn2cnc3ccccc32)cc1	1.1	·	-11.8	4.0	-3.9	-6.9
CC(=O)N1CCN(S(=O)(=O)c2cccc(C(=O)N(C)Cc3ccc(C)o3)c2)CC1	·	·	-20.3	0.3	·	·
CCOC(=O)c1c(NC(=O)CSc2nnc(-c3c[nH]c4ccccc34)n2CCOC)sc2c1CCCC2	40.7*	1.4	-13.3	-1.0	2.5	12.2
SMILES	OX1R antag-1	GPR7 antagonist	TAAR1 antagonist	TAAR1 ag	CHO parental Ca	OX1R antag-2
CC(=O)c1cccc(NC(=O)CCS(=O)(=O)c2cccc3nonc23)c1	57.8*	-4.7	0.3	5.6	-2.6	-10.9
CSc1nc(N)nc(SCC(=O)Nc2ccc(Cl)cc2)c1C#N	19.5	-5.7	25.8	10.3	10.7	-5.9
S=C(CN1CCCC1=S)NCCc1ccccc1	11.0	4.7	-24.8	40.0*	9.8	1.0
COC(=O)c1c(NC(=O)c2nc3nc(C)cc(C(F)F)n3n2)sc2c1CCC2	5.3	-9.3	-9.4	7.3	-14.4	-9.4
COc1ccc(N2C[C@@]3(O)CC[C@@H](O)[C@@H](OC)[C@@H]3[C@@](C)(O)[C@@H]2CC=C(C)C)cc1	·	·	-10.2	0.9	·	·
Cc1ccc(NC(=O)C2CCN(S(=O)(=O)c3c(C)nn(C)c3C)CC2)c(Cl)c1	1.9	-11.7	-22.2	1.4	-8.8	-12.6
O=C1c2ccccc2-c2onc3ccc(NCCCn4ccnc4)c1c23	46.4*	-6.0	·	·	39.9*	57.4*
